For data set [1], the target named is T1, Histone deacetylase 8 (Homo sapiens, UniProt Q9BY41).
T1 sequence (Q9BY41 whole entry): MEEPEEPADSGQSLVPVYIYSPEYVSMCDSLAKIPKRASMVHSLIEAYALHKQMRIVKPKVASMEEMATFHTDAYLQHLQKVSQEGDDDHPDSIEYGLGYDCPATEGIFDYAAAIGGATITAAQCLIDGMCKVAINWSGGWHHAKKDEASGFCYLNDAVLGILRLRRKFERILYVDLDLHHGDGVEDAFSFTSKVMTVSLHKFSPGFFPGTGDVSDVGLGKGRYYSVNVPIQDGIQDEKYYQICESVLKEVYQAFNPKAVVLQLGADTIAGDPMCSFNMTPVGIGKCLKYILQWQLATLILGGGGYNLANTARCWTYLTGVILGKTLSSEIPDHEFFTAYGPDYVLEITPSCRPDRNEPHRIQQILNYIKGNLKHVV
Briefly: Inhibition of human recombinant HDAC8 using H2N-Arg-His-Lys(Ac)-Lys(Ac)-AMC as substrate after 90 mins by fluorescence based micro plate assay.

Data set [2] has as its target T2, Histone deacetylase 1 (Homo sapiens, UniProt Q13547). Briefly: Inhibition of recombinant human HDAC1 at 1 uM using ZMAL as substrate incubated for 90 mins by fluorescence based micro plate assay relative to control. The conditions noted are these: 1.5 h, 1 µM. An outline of the steps: (§1)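 Recombinant human HDAC1 or HDAC6 incubated 90 min at 37°C with ZMAL (Z-(Ac)Lys-AMC, 10.5 μM) and inhibitor. Developed with buffer containing trypsin (1 mg/mL) and TSA (2.75 μM), 20 min at 37°C. Fluorescence read at Ex 390/Em 460 nm.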

For data set [3], the system named is Schistosoma mansoni. The data set is described as follows: Antischistosomal activity against Schistosoma mansoni schistosomula at 20 uM incubated for 48 hrs by Alamar Blue assay. Format: functional. An outline of the steps:
(§2)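 S. mansoni newly transformed schistosomula from mechanically transformed cercariae, 100 NTS/well in Medium 199 with 10% FCS, penicillin, streptomycin and rifampicin. Pre-cultured 3 h at 37°C, 5% CO2. Compounds from 20 mM DMSO stocks, final 10 or 20 μM. Alamar Blue added after 48 h exposure, then 24 h more. Resorufin read at Ex 530/Em 590 nm. Live and ethanol-killed larvae as controls; triplicate wells, two biological replicates.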

For data set [4], the system named is Schistosoma mansoni. Briefly: Antischistosomal activity against Schistosoma mansoni schistosomula at 10 uM incubated for 48 hrs by Alamar Blue assay. The data set is classed as functional. An outline of the steps: as §2
For data set [5], the target named is T3, Histone deacetylase 8 (Schistosoma mansoni, UniProt A5H660).
T3 sequence (A5H660 whole entry): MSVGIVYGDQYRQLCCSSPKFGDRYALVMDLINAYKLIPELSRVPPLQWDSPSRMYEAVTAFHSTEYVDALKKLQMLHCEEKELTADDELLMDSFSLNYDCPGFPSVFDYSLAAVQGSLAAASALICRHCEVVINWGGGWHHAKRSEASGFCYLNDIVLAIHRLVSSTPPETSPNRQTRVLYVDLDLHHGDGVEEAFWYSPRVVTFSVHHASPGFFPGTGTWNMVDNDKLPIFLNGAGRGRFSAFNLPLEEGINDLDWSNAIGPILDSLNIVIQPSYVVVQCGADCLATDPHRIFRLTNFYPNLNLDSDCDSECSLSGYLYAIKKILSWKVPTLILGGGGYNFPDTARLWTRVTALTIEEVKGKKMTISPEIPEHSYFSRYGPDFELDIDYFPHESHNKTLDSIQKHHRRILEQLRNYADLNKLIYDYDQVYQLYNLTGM
The data set is described as follows: Inhibition of Schistosoma mansoni HDAC8 using Fluor de Lys as substrate incubated for 90 mins by fluorescence method. An outline of the steps: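 Recombinant smHDAC8 or hHDAC8 (Romier lab) run to Fluor de Lys HDAC8 kit protocol. Substrate H2N-Arg-His-Lys(Ac)-Lys(Ac)-AMC at 50 μM with increasing inhibitor concentrations, 90 min at 37°C. Stop solution holding inhibitor plus trypsin, then 20 min at 37°C to release AMC. Fluorescence read at Ex 355/Em 460 nm.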

Data set [6] deals with T4, HDAC6 (protein deacetylase HDAC6) (Homo sapiens, UniProt Q9UBN7).
T4 sequence (Q9UBN7 whole entry): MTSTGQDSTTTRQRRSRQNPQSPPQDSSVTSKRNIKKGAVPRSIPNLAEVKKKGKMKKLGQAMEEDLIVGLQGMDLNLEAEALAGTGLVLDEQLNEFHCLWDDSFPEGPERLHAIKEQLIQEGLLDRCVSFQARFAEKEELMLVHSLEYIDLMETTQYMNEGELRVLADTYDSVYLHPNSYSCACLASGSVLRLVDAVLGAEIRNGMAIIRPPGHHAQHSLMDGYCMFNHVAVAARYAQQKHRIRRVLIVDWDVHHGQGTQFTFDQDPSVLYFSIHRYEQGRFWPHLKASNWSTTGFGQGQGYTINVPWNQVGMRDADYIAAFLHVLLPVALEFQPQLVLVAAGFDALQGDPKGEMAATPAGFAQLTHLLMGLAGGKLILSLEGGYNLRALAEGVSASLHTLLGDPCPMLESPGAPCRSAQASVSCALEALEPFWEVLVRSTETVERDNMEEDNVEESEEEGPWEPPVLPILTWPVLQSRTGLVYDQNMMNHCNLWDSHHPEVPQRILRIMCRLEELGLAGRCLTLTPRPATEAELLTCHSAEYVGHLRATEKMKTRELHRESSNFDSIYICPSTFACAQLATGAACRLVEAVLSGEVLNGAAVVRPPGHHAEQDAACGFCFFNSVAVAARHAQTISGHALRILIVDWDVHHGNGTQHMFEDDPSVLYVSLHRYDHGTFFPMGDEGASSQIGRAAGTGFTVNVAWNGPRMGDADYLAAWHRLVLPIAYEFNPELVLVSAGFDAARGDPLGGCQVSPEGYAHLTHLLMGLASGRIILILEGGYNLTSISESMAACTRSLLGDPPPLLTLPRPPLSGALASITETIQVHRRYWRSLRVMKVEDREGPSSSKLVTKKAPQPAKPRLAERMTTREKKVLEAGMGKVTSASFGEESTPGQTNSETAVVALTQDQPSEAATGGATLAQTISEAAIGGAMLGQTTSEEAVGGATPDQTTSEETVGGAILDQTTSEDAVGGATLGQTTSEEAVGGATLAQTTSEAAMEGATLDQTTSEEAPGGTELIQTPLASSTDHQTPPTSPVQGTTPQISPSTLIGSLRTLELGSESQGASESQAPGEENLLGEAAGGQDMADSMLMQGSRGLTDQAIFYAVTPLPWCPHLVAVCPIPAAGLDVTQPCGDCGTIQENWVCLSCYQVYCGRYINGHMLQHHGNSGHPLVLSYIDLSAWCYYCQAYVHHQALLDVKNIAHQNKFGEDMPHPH
Briefly: Inhibition of recombinant human HDAC6 at 1 uM using ZMAL as substrate incubated for 90 mins by fluorescence based micro plate assay relative to control. To be noted: recombinant human HDAC6, probe ZMAL. An outline of the steps: as §1

The test system of data set [7] is HEK293. The data set is described as follows: Cytotoxicity against human HEK293 assessed as reduction in cell viability at 50 uM measured for 24 hrs by Alamar Blue assay. To be noted: hek293, 24 h. The data set is classed as cell-based. An outline of the steps: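 HEK293 cells in DMEM with 10% FCS and 5 mM glutamine at 37°C, 5% CO2, seeded at 1.5×10^3 cells/well. Compounds added at 50 μM. AlamarBlue added after 24 h and incubated a further 21 h. Resorufin fluorescence read at Ex 530/Em 590 nm. Triplicates; daunorubicin positive control.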
(In general: Alamar Blue is a resazurin reagent that responds to reducing activity.)

Data set [8] deals with HDAC1 (histone deacetylase 1) (Homo sapiens, UniProt Q13547). Briefly: Inhibition of recombinant human HDAC1 at 10 uM using ZMAL as substrate incubated for 90 mins by fluorescence based micro plate assay relative to control. To be noted: recombinant human HDAC1, probe ZMAL. An outline of the steps: as §1
Sequence of HDAC1 (histone deacetylase 1) (Q13547 whole entry): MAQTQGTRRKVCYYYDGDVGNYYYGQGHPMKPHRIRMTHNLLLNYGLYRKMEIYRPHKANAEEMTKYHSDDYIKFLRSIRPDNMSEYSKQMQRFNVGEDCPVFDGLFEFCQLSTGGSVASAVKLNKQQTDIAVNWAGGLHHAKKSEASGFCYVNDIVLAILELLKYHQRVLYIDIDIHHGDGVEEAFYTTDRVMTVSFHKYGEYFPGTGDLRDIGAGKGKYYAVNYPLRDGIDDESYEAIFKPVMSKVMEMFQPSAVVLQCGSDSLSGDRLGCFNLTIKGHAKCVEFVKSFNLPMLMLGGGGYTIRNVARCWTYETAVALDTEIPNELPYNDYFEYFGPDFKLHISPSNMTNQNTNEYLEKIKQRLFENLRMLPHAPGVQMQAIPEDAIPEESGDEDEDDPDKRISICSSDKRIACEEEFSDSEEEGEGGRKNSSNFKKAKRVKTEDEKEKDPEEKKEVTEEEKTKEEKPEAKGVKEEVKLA
The target in data set [9] is T4, HDAC6 (protein deacetylase HDAC6). The data set is described as follows: Inhibition of recombinant human HDAC6 at 10 uM using ZMAL as substrate incubated for 90 mins by fluorescence based micro plate assay relative to control. The conditions noted are these: recombinant human HDAC6, probe ZMAL. An outline of the steps:
as §1

The target is the same in data set [10]. Briefly: Inhibition of recombinant human HDAC6 at 100 uM using ZMAL as substrate incubated for 90 mins by fluorescence based micro plate assay relative to control. To be noted: recombinant human HDAC6, probe ZMAL. An outline of the steps: as §1
In data set [11] the test system is Schistosoma mansoni. The data set is described as follows: Antischistosomal activity against Schistosoma mansoni schistosomula incubated for 72 hrs by Alamar Blue assay. Format: functional, organism-based. The method in brief:
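Same schistosomula Alamar Blue assay (100 NTS/well, supplemented Medium 199, 37°C, 5% CO2) run over a range of concentrations. Alamar Blue added after 48 h drug exposure, fluorescence (Ex 530/Em 590 nm) read 24 h later, 72 h in culture in total. EC50 taken from the concentration-response.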

The target in data set [12] is T2, Histone deacetylase 1. The data set is described as follows: Inhibition of recombinant human HDAC1 using ZMAL as substrate incubated for 90 mins by fluorescence based micro plate assay.
A short description of data set [13]: Solubility of the compound. The data set is classed as physicochemical.
The target in data set [14] is T5, Protein deacetylase HDAC6 (Homo sapiens, UniProt Q9UBN7).
T5 sequence (Q9UBN7 whole entry): T4 sequence (Q9UBN7 whole entry)
The data set is described as follows: Inhibition of recombinant human HDAC6 using ZMAL as substrate incubated for 90 mins by fluorescence based micro plate assay.

pEC50, pIC50: −log10 of the molar value.

T2 sequence (Q13547 whole entry): as above

Take `COc1ccc(C(=O)NO)cc1NC(=O)c1ccc(-c2ccccc2)cc1Cl`: the pIC50 in data set [1] was 5.96; in [5], 7.00. Besides, the “inhibition (INH)” value in [2] was “Not Active”. For the same molecule, the Activity is listed as 65.6% in data set [3], 64% in data set [4] and 94.6% in data set [7]. In addition, the inhibition at 1.5 h, 1 µM in data set [6] was 15%. The inhibition at 1.5 h, 10 µM was found to be 16% in data set [8] and 46% in data set [9].

In the case of `COc1ccc(Cn2ccc3ccc(C(=O)NO)cc32)cc1`, the Activity in data set [3] came out at 62.3%; in data set [4] it was 71%; in [7] it was 96.8%. Besides, the inhibition at 1.5 h, 100 µM in data set [10] is 41%.

Regarding `COc1ccc(C(=O)NO)cc1NC(=O)c1cccc2c1oc1ccccc12`, the pIC50 was 6.49 in [1], 4.73 in data set [12], 6.57 in data set [5] and 6.54 in data set [14]. The pEC50 in [11] was 5.46. In addition, the figures for the Activity in data set [4] and in data set [7] were 2.2% and 73%, respectively. For the same molecule, the solubility entry in [13] is recorded as “Insoluble”.

The term pIC50 denotes the IC50 on a negative log10 scale, so that one unit is a factor of ten. For orientation: inhibition means the relative decrease from the control value, in per cent. For orientation: pEC50 means −log10 of the EC50, conventionally taken in molar units. A higher pEC50 goes with a small EC50.
